Experimental data taken from ChEMBL document CHEMBL1121853, “New antiarrhythmic agents. 7. 2,3-Diaminopropionanilides” (J Med Chem, 1981).

Assays:
Mus musculus [1] = experiment: CNS toxicity expressed as percent of ataxia evoked in mice at a dose of 10 mg/kg; type: functional
Mus musculus [2] = species on record: Mus musculus; experiment: Effective dose of compound that evoked CNS toxicity in mice in the form of convulsions; type: functional
Outline: (§1)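 Mice dosed subcutaneously, groups of 10. Over a 20-min period they were watched for ataxia, convulsions, loss of righting reflex or death, then each was placed in chloroform-vapor-saturated air until respiration ceased. ED50 with 95% Fieller limits for protection against tachycardia, ataxia and convulsions, calculated by Berkson's logit chi-square method.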

Mus musculus [3] = species on record: Mus musculus; experiment: Effective dose of compound that protects mice against chloroform induced tachycardia; type: functional; outline: as §1
Mus musculus [4] = experiment: Percent protection against chloroform induced tachycardia in mice at 15.8 mg/kg; Inactive; type: functional
Mus musculus [5] = species on record: Mus musculus; experiment: Effective dose of compound that evoked CNS toxicity in mice in the form of ataxia; type: functional; outline: as §1
Rattus norvegicus [6] = experiment: Anesthetic activity of compound (0.25%) was evaluated by duration of sciatic nerve block; type: functional
Outline: (§2)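 Rat sciatic nerve block: 0.2 mL of test solution (concentration as base, with 1:100 000 epinephrine) injected into the mid-thigh around the sciatic nerve trunk, both hind limbs. Five rats per concentration, so up to 10 blocks. Animals examined at frequent intervals for onset of and recovery from motor block. Duration given as mean ± standard deviation.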

Rattus norvegicus [7] = experiment: Anesthetic activity of compound (0.5%) was evaluated by duration of sciatic nerve block; type: functional; outline: as §2
Rattus norvegicus [8] = experiment: Anesthetic activity of compound (1.0%) was evaluated by duration of sciatic nerve block; type: functional; outline: as §2
[9] = Lethal dose of compound evaluated by administering intravenously to female CRCD mice; type: toxicity, organism-based; conditions: mouse, in vivo, iv
Outline: (§3)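 Female CRCD mice (20–25 g), in groups, given compound dissolved in isotonic saline or distilled water, either by tail-vein (iv) or intraperitoneal injection. Doses expressed as base. LD50 and 95% confidence limits calculated by the minimum logit chi-square method.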

Mus musculus [10] = experiment: CNS toxicity expressed as percent of convulsions evoked in mice at a dose of 100 mg/kg; type: functional
Mus musculus [11] = experiment: CNS toxicity expressed as percent of ataxia evoked in mice at a dose of 100 mg/kg; type: functional
Mus musculus [12] = experiment: Percent protection against chloroform induced tachycardia in mice at 100 mg/kg; type: functional
Rattus norvegicus [13] = experiment: Anesthetic activity of compound (0.125%) was evaluated by duration of sciatic nerve block; type: functional; outline: as §2
Rattus norvegicus [14] = experiment: Anesthetic activity of compound (2.0%) was evaluated by duration of sciatic nerve block
Mus musculus [15] = experiment: CNS toxicity expressed as percent of convulsions evoked in mice at a dose of 631 mg/kg; type: functional
Mus musculus [16] = experiment: CNS toxicity expressed as percent of ataxia evoked in mice at a dose of 631 mg/kg; type: functional
Mus musculus [17] = experiment: Percent death against chloroform induced tachycardia in mice at 631 mg/kg; type: functional
Outline: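 Mice in groups of 10, dosed subcutaneously, then watched for 20 min for ataxia, convulsions, loss of righting reflex or death. Survivors were placed individually in chloroform-vapour-saturated air until respiration ceased. Percent of animals dead at the single dose was recorded alongside protection, ataxia and convulsion counts.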

Mus musculus [18] = experiment: Percent protection against chloroform induced tachycardia n mice at 631 mg/kg; Inactive; type: functional
[19] = Lethal dose of compound evaluated by administering intraperitoneally to female CRCD mice; type: toxicity, organism-based; conditions: mouse, in vivo, ip; outline: as §3
Mus musculus [20] = experiment: CNS toxicity expressed as percent of convulsions evoked in mice at a dose of 79.4 mg/kg; Inactive; type: functional
Mus musculus [21] = experiment: CNS toxicity expressed as percent of ataxia evoked in mice at a dose of 79.4 mg/kg; type: functional
Mus musculus [22] = experiment: Percent protection against chloroform induced tachycardia in mice at 79.4 mg/kg; Inactive; type: functional
Mus musculus [23] = experiment: Percent protection against chloroform induced tachycardia in mice at 398 mg/kg; type: functional
Rattus norvegicus [24] = experiment: Anesthetic activity of compound (0.125%) was evaluated by duration of sciatic nerve block; NB= no blocks (0/10); type: functional, organism-based; outline: as §2
Rattus norvegicus [25] = experiment: Anesthetic activity of compound (0.25%) was evaluated by duration of sciatic nerve block; NB= no blocks (0/10); type: functional, organism-based; outline: as §2
Mus musculus [26] = experiment: CNS toxicity expressed as percent of ataxia evoked in mice at a dose of 50.1 mg/kg; type: functional
Mus musculus [27] = experiment: CNS toxicity expressed as percent of convulsions evoked in mice at a dose of 200 mg/kg; Inactive; type: functional
Mus musculus [28] = experiment: CNS toxicity expressed as percent of ataxia evoked in mice at a dose of 200 mg/kg; Inactive; type: functional
Mus musculus [29] = experiment: Percent protection against chloroform induced tachycardia in mice at 200 mg/kg; Inactive; type: functional

SMILES | ED50 (Mus musculus [2]) [mg/kg] | ED50 (Mus musculus [3]) [mg/kg] | ED50 (Mus musculus [5]) [mg/kg] | Duration (Rattus norvegicus [6]) [min] | Duration (Rattus norvegicus [7]) [min] | Duration (Rattus norvegicus [8]) [min] | Duration (Rattus norvegicus [13]) [min] | LD50 [19] [mg/kg] | other results
CCN(C)CC(C(=O)Nc1c(C)cccc1C)N(C)CC (centres undefined) | 12 | 13 | – | – | – | – | – | – | Ataxia (Mus musculus [1]): 100%
C=CCN(C)CC(C(=O)Nc1c(C)cccc1C)N(C)CC=C (centres undefined) | 17 | – | 13 | – | – | – | – | – | Protection (Mus musculus [4]): 30%
CCN(CC)CC(=O)Nc1c(C)cccc1C [LIDOCAINE] | – | 61 | 42 | 102 | 123 | 162 | – | – | –
CCN(CC)CC(C(=O)Nc1cccc(OC)c1)N(CC)CC (centres undefined) | – | – | – | 87 | 100 | 145 | 77 | – | LD50 [9]: 20 mg/kg; Convulsions (Mus musculus [10]): 0%; Ataxia (Mus musculus [11]): 0%; Protection (Mus musculus [12]): 60%; Duration (Rattus norvegicus [14]): 265 min
Cc1cccc(C)c1NC(=O)C(C)N (centres undefined) [TOCAINIDE] | – | 250 | 146 | – | 44 | 79 | – | – | LD50 [9]: 94 mg/kg
C#CCN(C)CC(C(=O)Nc1c(C)cccc1C)N(C)CC#C (centres undefined) | – | – | – | – | – | – | – | – | Convulsions (Mus musculus [15]): 40%; Ataxia (Mus musculus [16]): 40%; Death (Mus musculus [17]): 40%; Protection (Mus musculus [18]): 0%
CCN(CC)CC(C(=O)Nc1ccc(OC)cc1C)N(CC)CC (centres undefined) | – | – | – | 151 | 157 | 150 | 162 | 102 | Duration (Rattus norvegicus [14]): 184 min
CCCN(CC)CC(C(=O)Nc1ccccc1OC)N(CC)CCC (centres undefined) | – | – | – | 116 | 260 | – | 80 | – | LD50 [9]: 11 mg/kg
COCCN(C)CC(C(=O)Nc1c(C)cccc1C)N(C)CCOC (centres undefined) | 5.1 | 2.6 | 4.3 | – | – | – | – | – | –
CCN(CC)CC(C(=O)Nc1cc(C)ccc1OC)N(CC)CC (centres undefined) | 137 | 106 | 96 | 125 | 166 | 273 | 94 | 81 | –
CCN(CC)CCC(=O)Nc1c(C)cccc1C | – | 69 | 52 | 110 | 146 | 184 | – | – | –
Cc1cccc(C)c1NC(=O)C(CN(C)C(C)C)N(C)C(C)C (centres undefined) | 9.3 | 6.1 | 6 | – | – | – | – | – | –
CCOc1ccccc1NC(=O)C(CN(C)CC)N(C)CC (centres undefined) | – | – | – | 105 | 136 | 189 | 78 | 94 | –
Cc1cccc(C)c1NC(=O)C(CN1CCOCC1)N1CCOCC1 (centres undefined) | – | – | – | 72 | 102 | 138 | 72 | – | Convulsions (Mus musculus [20]): 0%; Ataxia (Mus musculus [21]): 100%; Protection (Mus musculus [22]): 10%; Duration (Rattus norvegicus [14]): 193 min
CCCN(CC)C(CC)C(=O)Nc1c(C)cccc1C (centres undefined) [ETIDOCAINE] | – | – | – | 222 | 279 | – | 156 | 56 | LD50 [9]: 7 mg/kg
Cc1cccc(C)c1NC(=O)C(CN1CCCC1)N1CCCC1 (centres undefined) | 12 | 14 | 12 | – | – | – | – | – | –
CCOc1ccc(NC(=O)C(CN(C)C)N(C)C)cc1OCC (centres undefined) | 317 | – | 199 | – | 83 | 133 | – | – | Protection (Mus musculus [23]): 50%; Duration (Rattus norvegicus [24]): No blocks; Duration (Rattus norvegicus [25]): No blocks; Duration (Rattus norvegicus [14]): 147 min
Cc1cccc(C)c1NC(=O)C(CN(C)C)N(C)C (centres undefined) | 23 | 17 | 16 | – | – | – | – | – | –
CCCN(CC)CC(C(=O)Nc1ccc(OC)cc1C)N(CC)CCC (centres undefined) | – | – | – | 107 | 227 | – | 96 | 66 | –
CCN(CC)CC(C(=O)Nc1ccccc1OC)N(CC)CC (centres undefined) | 65 | 81 | – | 91 | 66 | 178 | – | 70 | Ataxia (Mus musculus [26]): 40%; Duration (Rattus norvegicus [14]): 184 min
CCOc1ccccc1NC(=O)C(CN(CC)CC)N(CC)CC (centres undefined) | – | – | – | 138 | 176 | – | 140 | 81 | –
Cc1cccc(C)c1NC(=O)C1CNCCN1 (centres undefined) | – | – | – | – | – | – | – | – | Convulsions (Mus musculus [27]): 0%; Ataxia (Mus musculus [28]): 0%; Protection (Mus musculus [29]): 10%
